From ChEMBL document CHEMBL1156360, “New phenylpropanoid esters of sucrose from Polygonum lapathifolium” (J Nat Prod, 2001)

Tests used:
Type in all cases: cell-based
Raji [1] = experiment: Inhibition of 12-O-tetradecanoylphorbol-13-acetate-induced EBV-early antigen activation in human Raji cells at 100 molar ratio relative to TPA; parameters: scale not given: the % may be the effect or the level left; details: human gammaherpesvirus 4
Summary of the method: (§1)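 Raji cells (virus nonproducer, 1×10^6/mL) were cultured 48 h at 37 °C in 1 mL medium with n-butyric acid (4 mmol), TPA inducer (32 pmol = 20 ng in DMSO) and compound in DMSO. Dose is the mol ratio to TPA. EA-positive cells on smears were found by indirect immunofluorescence using NPC patient serum. Triplicate assays; induction is given relative to the butyric acid + TPA control (100%).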

[2] = Cytotoxicity against human Raji cells assessed as cell viability at 10 molar ratio by Trypan blue method; details: read-out: Activity
Summary of the method: (§2)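 Raji cells (1×10^6/mL) given n-butyric acid (4 mmol), TPA (32 pmol = 20 ng per mL, in DMSO) and test compound in DMSO, then held at 37 °C for 48 h. Dose is the mol ratio of compound to TPA. Viability of the treated cells was scored by Trypan Blue staining.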

[3] = Cytotoxicity against human Raji cells assessed as cell viability at 100 molar ratio by Trypan blue method; details: read-out: Activity; summary of the method: as §2
[4] = Cytotoxicity against human Raji cells assessed as cell viability at 500 molar ratio by Trypan blue method; details: read-out: Activity; summary of the method: as §2
Raji [5] = experiment: Inhibition of 12-O-tetradecanoylphorbol-13-acetate-induced EBV-early antigen activation in human Raji cells at 500 molar ratio relative to TPA; parameters: scale not given: the % may be the effect or the level left; details: human gammaherpesvirus 4; summary of the method: as §1
Raji [6] = experiment: Inhibition of 12-O-tetradecanoylphorbol-13-acetate-induced EBV-early antigen activation in human Raji cells at 10 molar ratio relative to TPA; parameters: scale not given: the % may be the effect or the level left; details: human gammaherpesvirus 4; summary of the method: as §1
Raji [7] = experiment: Inhibition of 12-O-tetradecanoylphorbol-13-acetate-induced EBV-early antigen activation in human Raji cells at 1000 molar ratio relative to TPA; parameters: scale not given: the % may be the effect or the level left; details: human gammaherpesvirus 4; summary of the method: as §1
[8] = Cytotoxicity against human Raji cells assessed as cell viability at 1000 molar ratio by Trypan blue method; details: read-out: Activity; summary of the method: as §2

SMILES | Activity (Raji [1]) [%] | viability at 10 molar ratio [2] [%] | viability at 100 molar ratio [3] [%] | viability at 500 molar ratio [4] [%] | Activity (Raji [5]) [%] | Activity (Raji [6]) [%] | Activity (Raji [7]) [%] | viability at 1000 molar ratio [8] [%]
CC[C@H](CC[C@@H](C)[C@H]1CC[C@H]2[C@@H]3C(=O)C=C4C[C@@H](O)CC[C@]4(C)[C@H]3CC[C@]12C)C(C)C | 71.5 | > 80 | > 80 | > 80 | 42.8 | 100 | 11.5 | 60
Oc1cc(O)c2c(c1)O[C@@H](c1ccc(O)c(O)c1)[C@H](O)C2 [(-)-CATECHIN] | 75.8 | > 80 | > 80 | > 80 | 41.3 | 100 | 11.3 | 70
O=C(/C=C/c1ccc(O)cc1)OC[C@H]1O[C@@](COC(=O)/C=C/c2ccc(O)cc2)(O[C@H]2O[C@H](CO)[C@@H](O)[C@H](O)[C@H]2O)[C@@H](OC(=O)/C=C/c2ccc(O)cc2)[C@@H]1O [HYDROPIPEROSIDE] | 71.5 | > 80 | > 80 | > 80 | 39.6 | 100 | 10.6 | 70
COc1cc(/C=C/C(=O)OC[C@H]2O[C@H](O[C@]3(COC(=O)/C=C/c4ccc(O)c(OC)c4)O[C@H](COC(=O)/C=C/c4ccc(O)cc4)[C@@H](O)[C@@H]3OC(=O)/C=C/c3ccc(O)cc3)[C@H](O)[C@@H](O)[C@@H]2O)ccc1O [LAPATHOSIDE A] | 70.9 | > 80 | > 80 | > 80 | 37.2 | 95 | 10 | 70
COc1cc(/C=C/C(=O)OC[C@H]2O[C@@](COC(=O)/C=C/c3ccc(O)c(OC)c3)(O[C@H]3O[C@H](COC(=O)/C=C/c4ccc(O)c(OC)c4)[C@@H](O)[C@H](O)[C@H]3O)[C@@H](OC(=O)/C=C/c3ccc(O)cc3)[C@@H]2O)ccc1O [LAPATHOSIDE B] | 77.9 | > 80 | > 80 | > 80 | 51.6 | 100 | 26.8 | 60
COc1cc(/C=C/C(=O)OC[C@H]2O[C@H](O[C@]3(CO)O[C@H](COC(=O)/C=C/c4ccc(O)cc4)[C@@H](O)[C@@H]3OC(=O)/C=C/c3ccc(O)cc3)[C@H](O)[C@@H](O)[C@@H]2O)ccc1O [LAPATHOSIDE C] | 83.5 | > 80 | > 80 | > 80 | 59 | 100 | 33.6 | 70
O=C(/C=C/c1ccc(O)cc1)OC[C@H]1O[C@@](CO)(O[C@H]2O[C@H](CO)[C@@H](O)[C@H](O)[C@H]2O)[C@@H](OC(=O)/C=C/c2ccc(O)cc2)[C@@H]1O [LAPATHOSIDE D] | 71.4 | > 80 | > 80 | > 80 | 38.3 | 100 | 10.5 | 70
COC(=O)/C=C/c1ccc(O)cc1 [METHYL P-HYDROXYCINNAMATE] | 77.5 | > 80 | > 80 | > 80 | 42.6 | 100 | 15.7 | 70
CC[C@H](CC[C@@H](C)[C@H]1CC[C@H]2[C@@H]3CC=C4C[C@@H](O[C@@H]5O[C@H](CO)[C@@H](O)[C@H](O)[C@H]5O)CC[C@]4(C)[C@H]3CC[C@]12C)C(C)C [SITOGLUSIDE] | 73.9 | > 80 | > 80 | > 80 | 45.7 | 100 | 14.8 | 60
COc1cc(/C=C/C(=O)OC[C@H]2O[C@H](O[C@]3(COC(=O)/C=C/c4ccc(O)cc4)O[C@H](COC(=O)/C=C/c4ccc(O)cc4)[C@@H](O)[C@@H]3OC(=O)/C=C/c3ccc(O)cc3)[C@H](O)[C@@H](O)[C@@H]2O)ccc1O [VANICOSIDE B] | 70 | > 80 | > 80 | > 80 | 40.9 | 100 | 11.8 | 70
